Results on 36 molecules are retold here after PubChem BioAssay AID1230 (PCMD, 2008).

In all, about 210,000 compounds went through this assay and about 220 (0.1%) were called active. The sample holds actives, similar compounds and a random draw of the others, so the mix is not that of the screen.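 Rule for the calls: active = signal enhancement of 30% or more; inactive = the rest.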

E3 ubiquitin-protein ligase Mdm2 (Homo sapiens), sequence (Q00987 whole entry, looked up, the tested form may be a part): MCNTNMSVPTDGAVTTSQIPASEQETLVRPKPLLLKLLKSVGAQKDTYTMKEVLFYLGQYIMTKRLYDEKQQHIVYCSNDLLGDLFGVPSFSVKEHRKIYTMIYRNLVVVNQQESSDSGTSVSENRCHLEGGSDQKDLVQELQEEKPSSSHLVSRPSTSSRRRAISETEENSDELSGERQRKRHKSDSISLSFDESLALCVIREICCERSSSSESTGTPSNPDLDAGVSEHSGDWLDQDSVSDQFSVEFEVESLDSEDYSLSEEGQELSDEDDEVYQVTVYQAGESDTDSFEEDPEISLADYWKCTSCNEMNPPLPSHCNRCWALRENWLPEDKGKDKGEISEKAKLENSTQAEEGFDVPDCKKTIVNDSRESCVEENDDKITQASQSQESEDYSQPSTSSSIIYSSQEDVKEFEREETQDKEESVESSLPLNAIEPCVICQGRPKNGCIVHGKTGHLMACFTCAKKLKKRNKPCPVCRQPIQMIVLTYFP

The test concerns the target E3 ubiquitin-protein ligase Mdm2 (Homo sapiens) (UniProt Q00987). The test can be described thus: MDM2-luciferase reporter signal enhancers, primary screen, MDM2 E3 ligase inhibitor project, cell-based, luminescence, 1536-well (AID 1230).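 Note: luminescence tracks abundance of the self-degrading MDM2-luciferase fusion protein; higher signal means inhibition of MDM2 E3 ligase activity.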 The conditions noted are these: cell-based MDM2 ubiquitination luciferase reporter, 2 h; at 5 µM; hits give high values; 0 = plate control, 100 = twice control, blank-subtracted. In short, it runs like this:
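Material: Stable MDM2–luciferase fusion reporter cells | Amount: 2000 cells seeded into each well | Dosing: One concentration, 5 µM, with 0.2% DMSO | Incubation: 4 h cell settling then 2 h compound exposure, 37 °C | Measured by: Luciferase luminescence | Read-out basis: % enhancement relative to plate controls after blank subtraction | Benchmarks: Control and blank well means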
(Reporter assays use an easily measured gene product as a stand-in for the process of interest.)
As to `O=C1NNC(c2ccccc2)=N/C1=C\c1ccc(Cl)cc1`, the signal enhancement is -9.72% (inactive).
For `O=C(NNC(=S)Nc1ccc(F)cc1)[C@H]1C[C@@H]1c1ccccc1`, the signal enhancement is -1.61% (inactive).
For `CCN(CC)CCn1c(N)c(S(=O)(=O)c2ccccc2)c2nc3ccccc3nc21`, the signal enhancement is -7.92% (inactive).
With `Cc1ccc(/C=N/NC(=S)Nc2cccc(S(=O)(=O)N(C)C)c2)o1` the figure was -13.3% (inactive); with `O=C1CCCCC1C(=O)c1ccccc1` (stereo unspecified), -74.7% (inactive); with `COc1cccc(C(=O)Oc2cc(C)[nH]c(=O)c2[N+](=O)[O-])c1`, -90.1% (inactive).
Take `CCC(C)(C)NC(=O)C(c1ccc(O)cc1)N(C(=O)Cn1nnc2ccccc21)c1ccc(NC(C)=O)cc1` (stereo unspecified): the signal enhancement is -11.7% (inactive).
`Cc1nc(SCc2ccc(F)cc2)c([N+](=O)[O-])[nH]1`: the signal enhancement is 30.6% (active).
With `Cc1onc(-c2ccc(Cl)cc2)c1-c1ccnn1S(=O)(=O)c1ccc(Cl)cc1`, the signal enhancement was -0.58% (inactive).
In the case of `O=C1N=C(N2CCc3ccccc3C2)S/C1=C\c1ccc(O)cc1` it was -10.4% (inactive).
In the case of `CC(=O)Nc1ccc(OCC(=O)NCc2ccc(C)cc2)cc1` it was -12.3% (inactive).
In the case of `O=C(CCl)Nc1cccc(CP(=O)(c2ccccc2)c2ccccc2)c1` it was -14.8% (inactive).
Turning to `Cc1c(C(=O)N(Cc2ccccc2)Cc2cccnc2)cnn1-c1ccc(F)cc1`, the signal enhancement is -11.7% (inactive).
Regarding `C/C=C\C=C\C(=O)N1CC2(CC(c3cccc(NC(=O)/C(C)=C\C)c3)=NO2)C[C@H]1C(N)=O` (stereo partly specified), the signal enhancement was -14.1% (inactive).
Regarding `Cn1nnc2cc(C(=O)NCCC3=CCCCC3)ccc21`, the signal enhancement is -41.3% (inactive).
In the case of `O=C(Nc1ccc(F)cc1)c1cc2c(s1)CCCC2` it was -16.8% (inactive); in that of `CCOC(=O)c1oc2c(CN3CCN(CCO)CC3)c(O)c(CC)cc2c(=O)c1-c1nc2ccccc2s1`, -10.7% (inactive).
With `CCN(CC)CCn1cnc2c1c(=O)n(CCOC(=O)c1cc(OC)c(OC)c(OC)c1)c(=O)n2C` the figure was 2.01% (inactive).
In the case of `Cn1nc(C(C)(C)C)c(NC(=O)c2sccc2Cl)c1C(C)(C)C` it was -2.73% (inactive); in that of `CCC/C(C)=N\Nc1nc2c(c(=O)n(C)c(=O)n2C)n1C`, -9.83% (inactive).
Take `CCCCCCCCCCCCN1C(=O)CSC1c1cccnc1` (stereo unspecified): the signal enhancement is -5.41% (inactive).
With `Cn1c2ccc(F)cc2c2nnc(NN)nc21` the figure was -2.02% (inactive); with `Cc1cc(C)nc(S/C=C/C(=O)c2ccccc2)n1`, 45.8% (active).
Turning to `CCCCNC(=O)OCCSCCS(=O)(=O)c1ccc(Cl)cc1`, the signal enhancement was -11.5% (inactive).
In the case of `COc1ccccc1CNC(=O)Cn1c(=O)oc2cc(Cl)ccc21` it was -8.67% (inactive).
With `COc1ccc(/C=C/C(=O)Nc2ccc3c(c2)OCCO3)cc1OC`, the signal enhancement was -7.44% (inactive).
In the case of `O=C(Nc1cccc(Cl)c1)Nc1nnc(-c2ccccc2)o1` it was -7.54% (inactive); in that of `O=c1[nH]c2cccnc2n1-c1ccc([N+](=O)[O-])cc1`, -12% (inactive); in that of `Cc1cc(SCC(=O)c2ccccc2)nc(SCC(=O)c2ccccc2)n1`, -22.4% (inactive).
Turning to `O=C(NC(=S)Nc1cccc2c(O)cccc12)c1cccc(Br)c1`, the signal enhancement was -0.26% (inactive).
Take `Nc1nc(Sc2ncccc2[N+](=O)[O-])n[nH]1`: the signal enhancement was 1.65% (inactive).
In the case of `COc1ccc(NC(=O)C2=C(C)NC(=O)NC2c2ccccc2[N+](=O)[O-])cc1` (stereo unspecified) it was -9.62% (inactive).
With `Cc1cc(Nc2ccc(N3CCOCC3)cc2)c2cccc(C)c2n1` the figure was 5.92% (inactive).
With `CN(c1ccc(OCC(=O)NC2=NCCS2)cc1)S(=O)(=O)c1ccc(F)cc1` the figure was -0.06% (inactive); with `Cc1ccc2c(c1)nnc1nnc(SCC(=O)O)n12`, 0.72% (inactive); with `Cn1cnc([N+](=O)[O-])c1Sc1n[nH]c(N)n1`, -5.56% (inactive).
